Source: publication PMC12376068 (Protein Science : A Publication of the Protein Society, 2025)
Bridge positions count the residues as written; N and C are the ends. Square brackets hold non-standard residues; d marks the D form. Ends that are not written are not given here. I, II: the chains in the order shown. propargylglycine(fluorescein) = propargylglycine labeled with fluorescein azide by click chemistry; PEG10 = NCCOCCOCCOCCOCCOCCOCCOCCOCCOCCOCCC(=O)O

Legend:
[1] = biological target: hPD-L1 on the surface of CHO cells (Homo sapiens, UniProt Q9NZQ7); assay: Flow cytometry binding to CHO hPD-L1 cells; format: cell-based; details: flow cytometry (Figure S15D)
[2] = cited from earlier work
[3] = test system: MDA-MB-468 cells; assay: Flow cytometry binding to hPD-L1-negative MDA-MB-468 cells; format: cell-based, human; details: SPAM2-fluorescein dilution series
How it was run: (§1)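 CHO cells stably transfected with hPD-L2, or MDA-MB-468 cells, were grown in DMEM with 10% heat-inactivated FBS. They were lifted with trypsin-EDTA and resuspended in serum-free medium at 200,000 cells per well. Cells were incubated 1 h at 4°C in the dark with a dilution series of fluorescein-conjugated test peptide in cold 1:1 PBS:SF medium. After three cold-PBS washes, live single-cell fluorescence was read by flow cytometry (488 nm excitation).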

[4] = Peptide solubility and aggregation; format: physicochemical; details: all conditions tested for CD spectroscopy
How it was run: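 Lyophilized peptide was reconstituted in phosphate buffer (15 mM pH 6.5 or 50 mM pH 4.5) containing 10–20% MeOH or TFE. Samples were vortexed and sonicated 5 min. Concentration was set by absorbance at 280 nm, using 5500 M−1 cm−1 per Trp and 1490 M−1 cm−1 per Tyr. Absorbance had to stay constant over 20 min to exclude aggregation.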

[5] = biological target: mouse PD-L1 (mPD-L1) on CHO cells (Mus musculus, UniProt Q9EP73); assay: Flow cytometry binding to CHO cells expressing mouse PD-L1; format: cell-based; details: highest concentration tested, 1200 nM (Figure S15E)
[6] = biological target: T1, human PD-L2 (hPD-L2) on CHO cells (Homo sapiens, UniProt Q9BQ51); assay: Flow cytometry binding to CHO cells expressing human PD-L2; format: cell-based; details: highest concentration tested, 1200 nM (Figure S15E)
T1 sequence (Q9BQ51 20-273): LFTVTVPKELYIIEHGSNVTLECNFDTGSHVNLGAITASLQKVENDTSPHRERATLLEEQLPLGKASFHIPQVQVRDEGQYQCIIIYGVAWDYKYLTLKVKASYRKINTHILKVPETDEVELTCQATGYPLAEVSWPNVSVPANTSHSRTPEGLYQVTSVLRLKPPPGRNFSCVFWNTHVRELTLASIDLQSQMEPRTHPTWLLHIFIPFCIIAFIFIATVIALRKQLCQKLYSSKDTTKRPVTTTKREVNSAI
How it was run: as §1

[7] = biological target: hPD-L1 (Homo sapiens, UniProt Q9NZQ7); assay: Biolayer interferometry; format: binding
How it was run: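 Extracellular-domain hPD-L1 was expressed in HEK293F cells, Ni-NTA purified and BirA-biotinylated. At 1 μg mL−1 it was loaded onto streptavidin biosensors to 1.4 nm, with PD-L1-free sensors as reference. Association ran 180 s and dissociation 900 s in assay buffer. Sensorgrams were normalized to no-peptide and globally fit to a 1:1 Langmuir model. Duplicates; means and fitting errors reported.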

[8] = biological target: PD-1/hPD-L1 interaction (Homo sapiens, UniProt Q9NZQ7); assay: PD-L1 T-cell reactivation assay; format: cell-based; details: 5 μM peptide, 6 h at 37 °C, Bio-Glo luminescence, RLU relative to vehicle
[9] = Far-UV CD thermal denaturation; format: physicochemical; details: pH 6.5, 0-90°C
How it was run: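 Peptide was prepared in PB/MeOH 80:20 (15 mM PB pH 6.5 or 50 mM pH 4.5) at 17–70 μM, set by UV absorbance, in a 0.1 cm quartz cuvette. Far-UV spectra were taken at 190–270 nm, averaged over eight scans, with solvent blank subtracted. The ramp ran 0–90°C at 45°C per hour under nitrogen. Melts used molar ellipticity at 220 or 222 nm; first-derivative maxima gave transitions.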

[10] = biological target: human PD‐L1 stably expressed on CHO cells (human, UniProt Q9NZQ7 19-290); assay: flow cytometry on cells
human PD‐L1 stably expressed on CHO cells, sequence (Q9NZQ7 19-290): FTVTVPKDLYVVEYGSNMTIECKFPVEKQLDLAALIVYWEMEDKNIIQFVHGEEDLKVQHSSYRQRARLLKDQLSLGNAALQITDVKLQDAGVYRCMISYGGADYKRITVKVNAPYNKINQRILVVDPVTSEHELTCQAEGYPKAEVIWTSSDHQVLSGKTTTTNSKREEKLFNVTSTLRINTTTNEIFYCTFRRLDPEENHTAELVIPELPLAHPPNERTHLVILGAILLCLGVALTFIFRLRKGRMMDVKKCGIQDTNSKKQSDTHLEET

hPD-L1, sequence (Q9NZQ7 19-238 limits assumed): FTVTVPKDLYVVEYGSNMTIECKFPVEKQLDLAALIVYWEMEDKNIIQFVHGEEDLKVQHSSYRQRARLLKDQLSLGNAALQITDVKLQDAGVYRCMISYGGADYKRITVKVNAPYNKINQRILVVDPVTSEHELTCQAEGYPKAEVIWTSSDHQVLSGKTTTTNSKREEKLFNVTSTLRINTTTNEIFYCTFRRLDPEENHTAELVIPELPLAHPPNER
hPD-L1 on the surface of CHO cells, sequence (Q9NZQ7 19-290): as the sequence (Q9NZQ7 19-290) above
mouse PD-L1 (mPD-L1) on CHO cells, sequence (Q9EP73 19-290): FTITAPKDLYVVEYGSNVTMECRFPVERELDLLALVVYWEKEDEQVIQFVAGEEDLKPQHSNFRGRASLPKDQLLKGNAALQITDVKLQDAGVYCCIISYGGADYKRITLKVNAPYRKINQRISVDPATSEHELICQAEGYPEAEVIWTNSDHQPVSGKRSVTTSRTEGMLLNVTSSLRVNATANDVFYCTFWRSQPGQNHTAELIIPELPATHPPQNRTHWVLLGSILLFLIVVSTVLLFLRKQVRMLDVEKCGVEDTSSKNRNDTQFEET
PD-1/hPD-L1 interaction, sequence (Q9NZQ7 19-290): as the sequence (Q9NZQ7 19-290) above

MSLANYNWSHPSRKDNIHWSLFGSSSSGS [SPAM2 scrambled]
binding of sequence-scrambled peptides to CHO-hPD-L1 cells [1]: no significant binding

SGQYASYHCWCWRDPGRSGGSK [TPP-1, reference compound]
serum stability ([2]; ref Hu et al., 2019): poor serum stability

SPAM2‐fluorescein: SPAM2 with C-terminal propargylglycine labeled with fluorescein azide by click chemistry (MWSRSDHNLNKFWILHYSANPS-{propargylglycine(fluorescein)}; also: fluorescein azide attached by click chemistry)
labeling of hPD-L1-negative cells [3]: no concentration‐dependent labeling

MALPIFSNTYLSHTDLKNYHILGSSSSGS [SPAM3 scrambled]
binding of sequence-scrambled peptides to CHO-hPD-L1 cells [1]: no significant binding

I: MYSSTDHILNKFLILHYALNPT[PEG10]K-NH2 / II: MYSSTDHILNKFLILHYALNPT[PEG10] (amide I:24-II:C) [SPAM4]
solubility [4]: low solubility | binding to CHO-mPD-L1 cells [5]: no binding | binding to CHO-hPD-L2 cells [6]: no binding | koff [7]: 0.000219 ± 4e-06 s⁻¹ | kon [7]: 2.23e+06 ± 110000 M⁻¹ s⁻¹

MWSRSDHNLNKFWILHYSANPS-NH2 [SPAM2]
signal restored in T-cell reactivation assay [8]: more than 50% | koff [7]: 0.00264 ± 2e-05 s⁻¹ | kon [7]: 8.78e+06 ± 210000 M⁻¹ s⁻¹

MPIFLDHILNKFWILHYA-NH2 [SPAM]
serum stability (ex vivo) ([2]; ref Kamalinia et al., 2020): acceptable serum stability | temperature above which irreversible aggregation occurs in thermal denaturation [9]: above 50 °C | koff [7]: 0.049 ± 0.0009 s⁻¹ | kon [7]: 1.41e+06 ± 30000 M⁻¹ s⁻¹ | Kd ([7]; K D by BLI, BLI, mean of duplicate): 38 ± 1 nM

MYSSTDHILNKFLILHYALNPT-NH2 [SPAM3]
koff [7]: 0.00146 ± 1e-05 s⁻¹ | kon [7]: 5.78e+06 ± 80000 M⁻¹ s⁻¹

B1: SPAM2‐fluorescein (peptide)
peptide: MWSRSDHNLNKFWILHYSANPS
modifications: also: fluorescein (position not given here)
Kd [10]: 15.3 nM

B2: fluorescein‐labeled SPAM3 (peptide)
peptide: MYSSTDHILNKFLILHYALNPT
modifications: also: fluorescein (position not given here)
Kd [10]: 5.15 nM
